We go through two molecules from ChEMBL document CHEMBL1147108, “Comparison of disk diffusion and agar dilution methods for erythromycin and ciprofloxacin susceptibility testing of Campylobacter jejuni subsp. jejuni” (2007).

≈ marks a conversion by molar mass, not a printed value. Bounds are passed on as bounds.

Common to all, as to format: functional
Experiment [1] deals with Campylobacter jejuni. Description: Antibacterial activity against susceptible Campylobacter jejuni isolates by disk diffusion test. Conditions: for MIC: Campylobacter jejuni. In a few lines: (§1)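 Isolate suspensions were made in Mueller-Hinton broth to 0.5 McFarland and spread on Mueller-Hinton agar with 5% sheep blood. Disks used were erythromycin 15 μg and ciprofloxacin 5 μg. Plates were held at 37°C for 48 h, and inhibition zone diameters were measured with slipping calipers; 6 mm means no zone.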

For experiment [2], the system named is Campylobacter jejuni. Description: Antibacterial activity against susceptible Campylobacter jejuni isolates by agar dilution test. In a few lines: (§2)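 Agar dilution MICs of clinical C. jejuni isolates, run at 37°C following CLSI recommendations; C. jejuni ATCC 33560 served as control strain.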
Background: In agar dilution, organisms are placed on agar that contains the substance at set levels.

The subject of experiment [3] is Campylobacter jejuni. Description: Antimicrobial activity against ciprofloxacin-resistant Campylobacter jejuni isolates by disk diffusion test. In a few lines:
as §1
A general note: In agar diffusion tests the substance spreads into inoculated agar from a disc or well.

The subject of experiment [4] is Campylobacter jejuni. Description: Antimicrobial activity against ciprofloxacin-resistant Campylobacter jejuni isolate by agar dilution test. In a few lines: as §2
The subject of experiment [5] is Campylobacter jejuni. Description: Antibacterial activity against erythromycin-resistant Campylobacter jejuni isolates by disk diffusion test. In a few lines:
as §1

In experiment [6] the test system is Campylobacter jejuni. The experiment in a line: Antibacterial activity against erythromycin-resistant Campylobacter jejuni isolates by agar dilution test. In a few lines: as §2

With `O=C(O)c1cn(C2CC2)c2cc(N3CCNCC3)c(F)cc2c1=O` [CIPROFLOXACIN], the figures for the “inhibition zone (IZ)” value in the experiment on Campylobacter jejuni [1] and with Campylobacter jejuni [3] were 21 mm and 6 mm, respectively. Besides, the minimum inhibitory concentration (MIC) in the experiment on Campylobacter jejuni [1] was found to be 0.06 µg/mL (≈ 0.181 µM); with Campylobacter jejuni [2], 0.06 µg/mL (≈ 0.181 µM); in the experiment on Campylobacter jejuni [3] (Campylobacter jejuni), 4 µg/mL (≈ 12.1 µM); against Campylobacter jejuni [4], 4 µg/mL (≈ 12.1 µM).
Turning to `CC[C@H]1OC(=O)[C@H](C)[C@@H](O[C@H]2C[C@@](C)(OC)[C@@H](O)[C@H](C)O2)[C@H](C)[C@@H](O[C@@H]2O[C@H](C)C[C@H](N(C)C)[C@H]2O)[C@](C)(O)C[C@@H](C)C(=O)[C@H](C)[C@@H](O)[C@]1(C)O` [ERYTHROMYCIN], the “inhibition zone (IZ)” value turned out to be 17.5 mm with Campylobacter jejuni [1] and 6 mm with Campylobacter jejuni [5]. In addition, the MIC was 0.06 µg/mL (≈ 0.0818 µM) in the experiment with Campylobacter jejuni [1], at least 256 µg/mL against Campylobacter jejuni [5] (Campylobacter jejuni), 0.06 µg/mL (≈ 0.0818 µM) against Campylobacter jejuni [2] and at least 256 µg/mL in the experiment on Campylobacter jejuni [6].

Broadly, the MIC is the lowest concentration that inhibits growth of the organism. Lower therefore signals a more susceptible organism.
